Hits are enriched below; roughly 5.1% of the tested compounds scored in any of these assays.
APP 5'UTR act: activators of APP 5'UTR luciferase reporter, primary screen, SH-SY5Y cells; SH-SY5Y APP 5'UTR luciferase reporter, luminescence; zero percent = DMSO vehicle wells; activation, % at 2 µM; 1% of 190,000 active; AID 1276, 2008;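 active = activation above a set limit, based on mean plus 3 SD of controls, cut at about 140% in these data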
STAT3 blocker: IL-6 driven STAT3 reporter inhibitors, primary screen, U3A cells, luciferase, luminescence, MLSCN library. IL-6 STAT3-luciferase reporter; host cell line lacks STAT1. inhibition, % at 5.5 µM. 0.89% of 190,000 active;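 active = inhibition above the mean inhibition across all screened compounds plus 3 SD, cut at about 44% in these data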;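 also: 0% = DMSO only wells and 100% = 100 µM nifuroxazide control wells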
NF-kB neuron act: activators of NF-kB expression in neurons, primary screen, cell-based, HTS; human neuronal cells, NF-kB reporter expression; hits give high values; fold change at 12.5 µM; 1.6% of 190,000 active; AID 1239, 2008; in the data active = fold change above about 3.3
STAT3 activator: IL-6 driven STAT3 reporter potentiators, primary screen, U3A cells, luciferase, luminescence, MLSCN library. 0.91% of 190,000 active. activation (% of control), % at 5.6 µM. IL-6 STAT3-luciferase reporter; 100% = signal with IL-6 EC80 alone. AID 871, 2007;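 active = activation above the screen-wide mean of compound activation plus 3 SD, cut at about 130% in these data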;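 also: 0% = background luminescence of wells with medium and substrate only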
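Material: human U3A cells carrying STAT3-luciferase construct. Measured by: reporter luminescence signal. Timing: compound 1 h, then IL-6 6 h at 37 °C.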
STAT1 inh: STAT1 signaling inhibitors, primary screen, cell-based, HTS, luciferase reporter | NIH 3T3 STAT1-luciferase reporter, IFN-gamma, luminescence | inhibition, % at 5.5 µM | 0.35% of 200,000 active | AID 920, 2007;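 active = inhibition above a set limit, the mean inhibition across all tested compounds plus 3 SD, cut at about 34% in these data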;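 also: 0% = IFN-gamma with DMSO and 100% = IFN-gamma with 300 µM nifuroxazide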
STAT1 activator: STAT1 signaling activators, primary screen, cell-based, HTS, luciferase reporter; NIH 3T3 STAT1-luciferase reporter, IFN-gamma, luminescence; 100% = IFN-gamma alone, no compound; activation (% of control), % at 5.5 µM; 2.6% of 200,000 active;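 active = activation above the screen-wide mean activation plus 3 SD, cut at about 130% in these data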;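 also: raw ratio to IFN-gamma control signal so 100% means no change and 0% no light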
The depositor's hits bear a star.

Screening CCOc1ccc2nc(N3C(=O)/C(=C/c4ccc(Cl)cc4)NC3=S)sc2c1 returned APP 5'UTR act -1, STAT3 blocker -18, NF-kB neuron act 1, STAT3 activator 115, STAT1 inh -10 and STAT1 activator 109.
For O=C(NCCOc1ccccc1F)c1cc(F)c(F)cc1Cl the results were APP 5'UTR act 124, STAT3 blocker 18, NF-kB neuron act 3.2, STAT3 activator 84, STAT1 inh -33 and STAT1 activator 134*.
Screening Cc1ccc(SCc2nc(-c3ccccn3)no2)cc1 returned APP 5'UTR act 37, STAT3 blocker 2, NF-kB neuron act 1.7, STAT3 activator 102, STAT1 inh -27 and STAT1 activator 125.
COc1ccc2cc(/C=N/O)c(Cl)nc2c1 was read as APP 5'UTR act 25, STAT3 blocker 9, NF-kB neuron act 1.8, STAT3 activator 94, STAT1 inh -33 and STAT1 activator 129*.
For Clc1ccc(/C=N/NC2=Nc3cccc4cccc2c34)cc1 the results were APP 5'UTR act 70, STAT3 blocker -19, NF-kB neuron act 1.4, STAT3 activator 119, STAT1 inh -39 and STAT1 activator 135*.
CN(C)c1ccc(NC(=S)NC(=O)/C=C/c2ccco2)cc1 was read as APP 5'UTR act 26, STAT3 blocker -5, NF-kB neuron act 1.1, STAT3 activator 106, STAT1 inh -10 and STAT1 activator 109.
CC(C)=CC(=O)Nc1ccc(Cl)cc1 was read as APP 5'UTR act 184*, STAT3 blocker 4, NF-kB neuron act 3.3*, STAT3 activator 100, STAT1 inh -37 and STAT1 activator 132*.
Screening Cc1cc(C)cc(N(C(=O)CNC(=O)c2cccs2)C(C(=O)NC2CCCC2)c2cccnc2)c1 (configuration not stated) returned APP 5'UTR act -1, STAT3 blocker 12, NF-kB neuron act 1.2, STAT3 activator 95, STAT1 inh 36* and STAT1 activator 68.
For Cc1cc(N2CCC(C)CC2)n2ncc(-c3ccccc3)c2n1 the results were APP 5'UTR act 194*, STAT3 blocker 29, NF-kB neuron act 0.8, STAT3 activator 79, STAT1 inh -35 and STAT1 activator 132*.
For O=C(COc1ccc([N+](=O)[O-])cc1)Nc1ccncc1 the results were APP 5'UTR act -7, STAT3 blocker 14, NF-kB neuron act 0.88, STAT3 activator 91, STAT1 inh 4 and STAT1 activator 95.
Screening Cc1nc(N/N=C/c2ccccn2)sc1C returned APP 5'UTR act -5, STAT3 blocker 89*, NF-kB neuron act 1.1, STAT3 activator 25, STAT1 inh 80* and STAT1 activator 29.
For Cc1ccc(/C=N/Nc2nnc(Cl)c3ccccc23)cc1 the results were APP 5'UTR act 159*, STAT3 blocker -4, NF-kB neuron act 9.3*, STAT3 activator 107, STAT1 inh -34 and STAT1 activator 131*.
For COc1ccc(-c2nnc(NC(=O)C3CCCO3)s2)cc1 (configuration not stated) the results were APP 5'UTR act 55, STAT3 blocker 3, NF-kB neuron act 1.9, STAT3 activator 101, STAT1 inh -46 and STAT1 activator 142*.
`O=C(c1cc2ncc(Br)cn2n1)N1CCN(C(=O)c2ccco2)CC1` gave APP 5'UTR act -1, STAT3 blocker -1, NF-kB neuron act 1.2, STAT3 activator 104, STAT1 inh -6 and STAT1 activator 106.
`COc1ccc(C(=O)NCCC2=CCCCC2)cc1OC` gave APP 5'UTR act 35, STAT3 blocker -7, NF-kB neuron act 1.9, STAT3 activator 103, STAT1 inh -19 and STAT1 activator 117.
Screening CC(C)(C)c1ccc(COc2ccsc2C(=O)O)cc1 returned APP 5'UTR act 3, STAT3 blocker 9, NF-kB neuron act 1.5, STAT3 activator 95, STAT1 inh -13 and STAT1 activator 111.
`CN(C)c1nc(OCCOC(=O)COc2ccc(Cl)cc2Cl)nc(N(C)C)n1` gave APP 5'UTR act -6, STAT3 blocker -4, NF-kB neuron act 0.99, STAT3 activator 107, STAT1 inh -9 and STAT1 activator 110.
Screening CC(C)c1ccc(CNc2ccc([N+](=O)[O-])cn2)cc1 returned APP 5'UTR act 74, STAT3 blocker 1, NF-kB neuron act 2.3, STAT3 activator 109, STAT1 inh -43 and STAT1 activator 138*.
`CC1CC1c1ccc(/C=C(\C#N)C(=O)Nc2ccc(Cl)cc2)o1` (configuration not stated) gave APP 5'UTR act 116, STAT3 blocker 13, NF-kB neuron act 1.1, STAT3 activator 88, STAT1 inh -45 and STAT1 activator 141*.
`CC(=O)c1cccc(NC(=S)NC(=O)c2ccc(C)cc2)c1` gave APP 5'UTR act 88, STAT3 blocker 12, NF-kB neuron act 3.5*, STAT3 activator 91, STAT1 inh -39 and STAT1 activator 138*.
`CCn1c(C)nc2cc(C(=O)N/N=C/c3ccc(N4CCOCC4)cc3)ccc21` gave APP 5'UTR act 9, STAT3 blocker 11, NF-kB neuron act 0.95, STAT3 activator 91, STAT1 inh -9 and STAT1 activator 108.
Screening Cc1cc(Nc2ccccc2)n(-c2ccc(C(=O)O)cc2)n1 returned APP 5'UTR act 5, STAT3 blocker 1, NF-kB neuron act 1.2, STAT3 activator 104, STAT1 inh 4 and STAT1 activator 96.
O=[N+]([O-])c1cc(-c2ccc(C(=S)N3CCOCC3)o2)ccc1Cl was read as APP 5'UTR act 16, STAT3 blocker 1, NF-kB neuron act 1.8, STAT3 activator 110, STAT1 inh 6 and STAT1 activator 94.
`COc1ccc(-c2cc(-c3ccc(OC)c(OC)c3)n[nH]2)c(O)c1` gave APP 5'UTR act 127, STAT3 blocker -2, NF-kB neuron act 4*, STAT3 activator 99, STAT1 inh 4 and STAT1 activator 97.
CCCNC(=O)CSCc1nc(-c2ccc(SC)cc2)oc1C was read as APP 5'UTR act 8, STAT3 blocker 17, NF-kB neuron act 1.1, STAT3 activator 95, STAT1 inh 13 and STAT1 activator 87.
Screening CCOC(=O)c1cnc(SCC(C)C)nc1N returned APP 5'UTR act 146*, STAT3 blocker -8, NF-kB neuron act 4.7*, STAT3 activator 110, STAT1 inh -41 and STAT1 activator 137*.
For C/C(=C\C(=O)Nc1nccs1)c1ccccc1 the results were APP 5'UTR act 50, STAT3 blocker 12, NF-kB neuron act 2.6, STAT3 activator 93, STAT1 inh -52 and STAT1 activator 144*.
`Cc1c(NC(=S)NC(=O)c2sc3ccccc3c2Cl)cccc1C(=O)O` gave APP 5'UTR act 186*, STAT3 blocker 25, NF-kB neuron act 3, STAT3 activator 80, STAT1 inh -22 and STAT1 activator 121.

Screening data from PubChem BioAssay.
